The source made the active and inactive calls. The calls are words filed in the database; no cut-off is given here.
How the values were obtained:
[1] = Aqueous solubility at pH 7.4; assay type: physicochemical
[2] = Aqueous stability of the compound; assay type: physicochemical; conditions: buffer
In short: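 The compound was dissolved in water at 50 mM and held at pH 5 and at pH 9 for 8 h at room temperature. Remaining intact compound was measured by UV-HPLC.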

Sus scrofa [3] = assay: Tmax in pig at 5.0 mg/kg, po assessed as fenbendazole sulfoxide level; assay type: ADME, organism-based; set-up: dose 5 mg/kg, route oral; conditions: in vivo
In short: (§1)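 Swine received a single oral dose of 5.0 mg/kg, given as an aqueous solution or suspension. Plasma levels of fenbendazole, fenbendazole sulfoxide and fenbendazole sulfone were measured over time. Cmax, Tmax and AUC were derived for each analyte.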

[4] = Cmax in pig at 5.0 mg/kg, po; assay type: ADME, organism-based, Sus scrofa; set-up: dose 5 mg/kg, route oral; conditions: in vivo; in short: as §1
[5] = AUC in pig at 5.0 mg/kg, po; assay type: ADME, organism-based, Sus scrofa; set-up: dose 5 mg/kg, route oral; conditions: plasma; in short: as §1
Sus scrofa [6] = assay: Cmax in pig at 5.0 mg/kg, po assessed as fenbendazole sulfoxide level; assay type: ADME, organism-based; set-up: dose 5 mg/kg, route oral; conditions: in vivo; in short: as §1
Sus scrofa [7] = assay: Cmax in pig at 5.0 mg/kg, po assessed as fenbendazole sulfone level; assay type: ADME, organism-based; set-up: dose 5 mg/kg, route oral; conditions: in vivo; in short: as §1
Sus scrofa [8] = assay: AUC in pig at 5.0 mg/kg, po assessed as fenbendazole sulfone level; assay type: ADME, organism-based, Plasma; set-up: dose 5 mg/kg, route oral; conditions: in vivo; in short: as §1
Sus scrofa [9] = assay: Tmax in pig at 5.0 mg/kg, po assessed as fenbendazole sulfone level; assay type: ADME, organism-based; set-up: dose 5 mg/kg, route oral; conditions: in vivo; in short: as §1
[10] = Tmax in pig at 5.0 mg/kg, po; assay type: ADME, organism-based, Sus scrofa; set-up: dose 5 mg/kg, route oral; conditions: in vivo; in short: as §1
Sus scrofa [11] = assay: AUC in pig at 5.0 mg/kg, po assessed as fenbendazole sulfoxide level; assay type: ADME, organism-based, Plasma; set-up: dose 5 mg/kg, route oral; conditions: in vivo; in short: as §1
Oesophagostomum dentatum [12] = assay: Anthelmintic activity against Oesophagostomum dentatum infected pig assessed as reduction in fecal egg shedding; assay type: functional
Oesophagostomum dentatum [13] = assay: Anthelmintic activity against Oesophagostomum dentatum infected pig assessed as worm burden reduction; assay type: functional
Sus scrofa [14] = assay: (§2) AUC in pig at 6.8 mg/kg, po assessed as sodium (2-(methoxycarbonyl)-5-(phenylsulphonyl)-1H-benzo[d]imidazol-1-yl)methyl phosphate level; assay type: ADME, organism-based, Plasma; set-up: dose 6.8 mg/kg, route oral; conditions: in vivo
Sus scrofa [15] = assay: Cmax in pig at 6.8 mg/kg, po assessed as sodium (2-(methoxycarbonyl)-5-(phenylsulphonyl)-1H-benzo[d]imidazol-1-yl)methyl phosphate; assay type: ADME, organism-based; set-up: dose 6.8 mg/kg, route oral; conditions: in vivo
Sus scrofa [16] = assay: Cmax in pig at 6.8 mg/kg, po; conditions: in vivo
Sus scrofa [17] = assay: as §2; assay type: ADME, organism-based, Plasma; set-up: dose 6.8 mg/kg, route oral; conditions: in vivo; remark: listed apart in the source
Sus scrofa [18] = assay: (§3) Tmax in pig at 6.8 mg/kg, po assessed as sodium (2-(methoxycarbonyl)-5-(phenylsulphonyl)-1H-benzo[d]imidazol-1-yl)methyl phosphate level; assay type: ADME, organism-based; set-up: dose 6.8 mg/kg, route oral; conditions: in vivo
Sus scrofa [19] = assay: as §3; assay type: ADME, organism-based; set-up: dose 6.8 mg/kg, route oral; conditions: in vivo; remark: listed apart in the source

For COC(=O)Nc1nc2cc(C(=O)c3ccccc3)ccc2n1COP(=O)([O-])O.[Na+], which solubility [1] is on record?
The solubility was over 50 mM.

And the Stability [2]?
The Stability was over 8 h.

For CCCSc1ccc2c(c1)nc(NC(=O)OC)n2COP(=O)([O-])O.[Na+], which solubility [1] is on record?
The solubility was over 50 mM.

What about the Stability [2] of the same molecule?
The Stability was over 8 h.

What does the source list for COC(=O)Nc1nc2cc([S+]([O-])c3ccccc3)ccc2n1COP(=O)([O-])O.[Na+] (stereo unspecified)?
solubility [1]: > 50 mM; Stability [2]: > 8 h

With COC(=O)Nc1nc2cc(C(=O)c3ccc(F)cc3)ccc2n1COP(=O)([O-])O.[Na+] as the molecule, how does the solubility [1] read?
The solubility was over 50 mM.

And the Stability [2]?
The Stability was over 8 h.

Which results are given for CCCCc1ccc2c(c1)nc(NC(=O)OC)n2COP(=O)([O-])O.[Na+]?
solubility [1]: > 50 mM; Stability [2]: > 8 h

With COC(=O)Nc1nc2ccc(Sc3ccccc3)cc2[nH]1 [FENBENDAZOLE] as the molecule, how does the Tmax (Sus scrofa [3]) read?
Its Tmax is 17 h.

What about the Cmax [4] of the same molecule?
The Cmax was 50 ng/mL.

What about the AUC [5] of the same molecule?
Its AUC is 310 ng·h/mL.

What about the Cmax (Sus scrofa [6]) of the same molecule?
Its Cmax is 1090 ng/mL.

And the Cmax (Sus scrofa [7])?
Its Cmax is 380 ng/mL.

And the AUC (Sus scrofa [8])?
Its AUC is 12730 ng·h/mL.

And the Tmax (Sus scrofa [9])?
The Tmax was 34 h.

What about the Tmax [10] of the same molecule?
The Tmax was 5.4 h.

And the AUC (Sus scrofa [11])?
The AUC was 35000 ng·h/mL.

Which results are given for COC(=O)Nc1nc2cc(Sc3ccccc3)ccc2[nH]1?
Activity (Oesophagostomum dentatum [12]): Active; Activity (Oesophagostomum dentatum [13]): Active

With COC(=O)Nc1nc2cc(Sc3ccccc3)ccc2n1COP(=O)([O-])O.[Na+] as the molecule, how does the AUC (Sus scrofa [14]) read?
The AUC was 31150 ng·h/mL.

What about the Cmax (Sus scrofa [15]) of the same molecule?
Its Cmax is 780 ng/mL.

What about the Cmax (Sus scrofa [16]) of the same molecule?
Its Cmax is 1410 ng/mL.

And the solubility [1]?
The solubility was 130 mM.

What about the Activity (Oesophagostomum dentatum [12]) of the same molecule?
Its Activity is “Active”.

What about the Stability [2] of the same molecule?
Its Stability is over 8 h.

What about the AUC (Sus scrofa [17]) of the same molecule?
The AUC was 58770 ng·h/mL.

What about the Tmax (Sus scrofa [18]) of the same molecule?
Its Tmax is 36 h.

What about the Activity (Oesophagostomum dentatum [13]) of the same molecule?
The Activity was “Active”.

What about the Tmax (Sus scrofa [19]) of the same molecule?
The Tmax was 15 h.
